Results taken from article PMC12506886 (RSC Advances, 2025).
Read-outs that look alike come from different tables or passages of the source.

Columns and labels:
[1] = tested on: A549 (human lung cancer) cells; test: MTT antiproliferative assay, A549 cells; format: cell-based; conditions: read-out: IC50 A549
Method in brief: (§1)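 Cancer cells were grown in RPMI 1640 with 10% FBS and 1% penicillin–streptomycin at 37 °C in humidified CO2. They were harvested with trypsin/EDTA and seeded at 8 × 10^3 cells per well. Cells were exposed to a concentration series in triplicate, with untreated wells as controls, for 72 h. MTT was then added for 4 h at 37 °C and formazan dissolved in DMSO (10 min, 37 °C, dark). Absorbance was read at 490 nm. IC50 is mean ± SD of 3–4 independent experiments.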

[2] = tested on: SW480 (human colon cancer) cells; test: MTT antiproliferative assay, SW480 cells; format: cell-based; conditions: read-out: IC50 SW480
Method in brief: as §1

[3] = tested on: MRC-5 (human fetal lung fibroblast cells); test: MTT cytotoxicity assay, MRC-5 normal cells; format: cell-based; conditions: MRC5, 72 h, read-out: IC50 MRC-5
Method in brief: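 Human fetal lung fibroblasts were harvested with trypsin/EDTA and seeded at 8 × 10^3 cells per well. They were treated in triplicate with a concentration series for 72 h, with untreated wells as controls. MTT was added for 4 h at 37 °C and formazan dissolved in DMSO. Absorbance was read at 490 nm. IC50 is mean ± SD of three independent replicates.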

A549 cells [4] = test: Cell cycle analysis by PI staining and flow cytometry; format: cell-based, human; conditions: A549, 16.1 μM
Method in brief: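 A549 cells (5 × 10^4) were pre-cultured for 16 h in high-glucose DMEM, then treated with 16.1 μM test compound for 24 h and 48 h. Cells were harvested with 0.25% trypsin, washed in PBS, and stained with propidium iodide plus 1 U RNase A. DNA content was measured by flow cytometry. Values are mean ± SD of three independent experiments, compared with control by one-way ANOVA and Tukey's test.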

A549 cells [5] = test: Annexin V-FITC/PI apoptosis assay by flow cytometry; format: cell-based, human; conditions: A549, 16.1 μM
Method in brief: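 A549 cells (1 × 10^5) were pre-cultured for 16 h, then exposed to 16.1 μM test compound for 24 h and 48 h. Cells were washed with PBS and 1× binding buffer, then stained with Annexin V-FITC for 15 min. After a further wash, PI was added in binding buffer and apoptosis rates were read by flow cytometry. Values are mean ± SD of three independent experiments, compared with untreated controls by one-way ANOVA and Tukey's test.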

A549 cells [6] = conditions: read-out: IC50 (A549); cited from earlier work
[7] = MTT, 72 h, mean ± SD of 3–4 independent replicates

Work on N.N.[Cl][Pt][Cl] [Cisplatin, reference compound] yielded an IC50 [1, 7] of 7.4 ± 1.6 µM.

Compound COc1cc(-c2nc3ccccc3n2Cc2cn(CC(=O)Nc3ccc(C)cc3)nn2)cc(OC)c1OC [Compound 9a, N-(p-Tolyl)-2-(4-((2-(3,4,5-trimethoxyphenyl)-1H-benzo[d]imidazol-1-yl)methyl)-1H-1,2,3-triazol-1-yl)acetamide] has an IC50 ([1]; Homo sapiens, A549, 72 h) of 67.4 ± 3.4 µM and an IC50 ([2]; Homo sapiens, SW480, 72 h) of 77.2 ± 3.2 µM.

COc1cc(-c2nc3ccccc3n2Cc2cn(CC(=O)Nc3ccccc3)nn2)cc(OC)c1OC [Compound 9b, N-Phenyl-2-(4-((2-(3,4,5-trimethoxyphenyl)-1H-benzo[d]imidazol-1-yl)methyl)-1H-1,2,3-triazol-1-yl)acetamide] gave an IC50 ([1]; Homo sapiens, A549, 72 h) of 114 ± 5 µM and an IC50 ([2]; Homo sapiens, SW480, 72 h) of 158 ± 7.8 µM.

With COc1cc(-c2nc3ccccc3n2Cc2cn(CC(=O)Nc3ccc(Br)cc3)nn2)cc(OC)c1OC [Compound 9d, N-(4-Bromophenyl)-2-(4-((2-(3,4,5-trimethoxyphenyl)-1H-benzo[d]imidazol-1-yl)methyl)-1H-1,2,3-triazol-1-yl)acetamide] the IC50 ([1]; Homo sapiens, A549, 72 h) was greater than 200 µM and the IC50 ([2]; Homo sapiens, SW480, 72 h) was greater than 200 µM.

For COc1cc(-c2nc3ccccc3n2Cc2cn(CC(=O)Nc3ccccc3Cl)nn2)cc(OC)c1OC [Compound 9e, N-(2-Chlorophenyl)-2-(4-((2-(3,4,5-trimethoxyphenyl)-1H-benzo[d]imidazol-1-yl)methyl)-1H-1,2,3-triazol-1-yl)acetamide], the IC50 ([1]; Homo sapiens, A549, 72 h) was 22.2 ± 4 µM, the IC50 ([2]; Homo sapiens, SW480, 72 h) was 30.4 ± 3.6 µM and the IC50 [3] was 105 ± 7.1 µM.

With COc1ccc(NC(=O)Cn2cc(Cn3c(-c4cc(OC)c(OC)c(OC)c4)nc4ccccc43)nn2)c(OC)c1 [Compound 9f, N-(2,4-Dimethoxyphenyl)-2-(4-((2-(3,4,5-trimethoxyphenyl)-1H-benzo[d]imidazol-1-yl)methyl)-1H-1,2,3-triazol-1-yl)acetamide] the “changes in the number of cells in the cell cycle phases compared to control” value (A549 cells [4]; 24 h) was “not significant”, the “number of cells in the G2/M phase” value (A549 cells [4]; 48 h, non-significant decrease) was 12.05% and the “number of cells in the S phase” value (A549 cells [4]; 48 h, p < 0.001 vs control) was 33.04%. The “number of cells in the G0/G1 phase” value (A549 cells [4]; 48 h, p < 0.01 vs control) was 54.91%, the IC50 ([1]; Homo sapiens, A549, 72 h) was 16.1 ± 1.1 µM and the IC50 ([2]; Homo sapiens, SW480, 72 h) was 19.7 ± 2.7 µM. For the same compound, the IC50 [3] was 121 ± 6.7 µM, the “rate of early apoptosis (Q3)” value (A549 cells [5]; 24 h) was 3.79% and the “rate of late apoptosis (Q2)” value (A549 cells [5]; 24 h) was 1.63%. The “rate of early apoptosis (Q3)” value (A549 cells [5]; 48 h) was 12.2% and the “rate of late apoptosis (Q2)” value (A549 cells [5]; 48 h) was 4.01%.

COc1cc(-c2nc3ccccc3n2Cc2cn(CC(=O)Nc3ccc(Cl)cc3Cl)nn2)cc(OC)c1OC [Compound 9g, N-(2,4-Dichlorophenyl)-2-(4-((2-(3,4,5-trimethoxyphenyl)-1H-benzo[d]imidazol-1-yl)methyl)-1H-1,2,3-triazol-1-yl)acetamide] gave an IC50 ([1]; Homo sapiens, A549, 72 h) of 31.5 ± 4.2 µM and an IC50 ([2]; Homo sapiens, SW480, 72 h) of 64.5 ± 3.3 µM.

With COc1cc(-c2nc3ccccc3n2Cc2cn(CC(=O)Nc3ccccc3[N+](=O)[O-])nn2)cc(OC)c1OC [Compound 9h, N-(2-Nitrophenyl)-2-(4-((2-(3,4,5-trimethoxyphenyl)-1H-benzo[d]imidazol-1-yl)methyl)-1H-1,2,3-triazol-1-yl)acetamide] the IC50 ([1]; Homo sapiens, A549, 72 h) was 32.5 ± 4.2 µM and the IC50 ([2]; Homo sapiens, SW480, 72 h) was 43.8 ± 2.5 µM.

Compound COc1cc(-c2nc3ccccc3n2Cc2cn(CC(=O)Nc3ccc(C)cc3C)nn2)cc(OC)c1OC [Compound 9i, N-(2,4-Dimethylphenyl)-2-(4-((2-(3,4,5-trimethoxyphenyl)-1H-benzo[d]imidazol-1-yl)methyl)-1H-1,2,3-triazol-1-yl)acetamide] has an IC50 ([1]; Homo sapiens, A549, 72 h) of 29.3 ± 6.6 µM and an IC50 ([2]; Homo sapiens, SW480, 72 h) of 51.5 ± 4.6 µM.

Work on COc1ccc(NC(=O)Cn2cc(Cn3c(-c4cc(OC)c(OC)c(OC)c4)nc4ccccc43)nn2)cc1 [Compound 9j, N-(4-Methoxyphenyl)-2-(4-((2-(3,4,5-trimethoxyphenyl)-1H-benzo[d]imidazol-1-yl)methyl)-1H-1,2,3-triazol-1-yl)acetamide] yielded an IC50 ([1]; Homo sapiens, A549, 72 h) of 57.6 ± 5.7 µM and an IC50 ([2]; Homo sapiens, SW480, 72 h) of 68.1 ± 2.2 µM.

With COc1cc(-c2nc3ccccc3n2Cc2cn(CC(=O)Nc3cccc(C)c3C)nn2)cc(OC)c1OC [Compound 9k, N-(2,3-Dimethylphenyl)-2-(4-((2-(3,4,5-trimethoxyphenyl)-1H-benzo[d]imidazol-1-yl)methyl)-1H-1,2,3-triazol-1-yl)acetamide] the IC50 ([1]; Homo sapiens, A549, 72 h) was 37.9 ± 0.14 µM and the IC50 ([2]; Homo sapiens, SW480, 72 h) was 53.5 ± 6.4 µM.

CCc1ccc(NC(=O)Cn2cc(Cn3c(-c4cc(OC)c(OC)c(OC)c4)nc4ccccc43)nn2)cc1 [Compound 9l, N-(4-Ethylphenyl)-2-(4-((2-(3,4,5-trimethoxyphenyl)-1H-benzo[d]imidazol-1-yl)methyl)-1H-1,2,3-triazol-1-yl)acetamide] gave an IC50 ([1]; Homo sapiens, A549, 72 h) of 50.3 ± 6.7 µM and an IC50 ([2]; Homo sapiens, SW480, 72 h) of 65.3 ± 1 µM.

With COc1cc(-c2nc3ccccc3n2Cc2cn(CC(=O)NCc3ccccc3)nn2)cc(OC)c1OC [Compound 9m, N-Benzyl-2-(4-((2-(3,4,5-trimethoxyphenyl)-1H-benzo[d]imidazol-1-yl)methyl)-1H-1,2,3-triazol-1-yl)acetamide] the IC50 ([1]; Homo sapiens, A549, 72 h) was 47.9 ± 2.7 µM and the IC50 ([2]; Homo sapiens, SW480, 72 h) was 72.3 ± 5.3 µM.

With COc1cc(-c2nc3ccccc3n2Cc2cn(CC(=O)Nc3cccc(Cl)c3)nn2)cc(OC)c1OC [Compound 9n, N-(3-Chlorophenyl)-2-(4-((2-(3,4,5-trimethoxyphenyl)-1H-benzo[d]imidazol-1-yl)methyl)-1H-1,2,3-triazol-1-yl)acetamide] the IC50 ([1]; Homo sapiens, A549, 72 h) was 20.3 ± 2 µM, the IC50 ([2]; Homo sapiens, SW480, 72 h) was 34.3 ± 3.1 µM and the IC50 [3] was 124.2 ± 0.4 µM.

COc1cc(-c2nc3ccccc3n2Cc2cn(CC(=O)Nc3ccccc3F)nn2)cc(OC)c1OC [Compound 9o, N-(2-Fluorophenyl)-2-(4-((2-(3,4,5-trimethoxyphenyl)-1H-benzo[d]imidazol-1-yl)methyl)-1H-1,2,3-triazol-1-yl)acetamide] showed an IC50 ([1]; Homo sapiens, A549, 72 h) of 48.9 ± 2.2 µM and an IC50 ([2]; Homo sapiens, SW480, 72 h) of 62.4 ± 3.7 µM.

In the case of COc1cc(-c2nc3ccc(C)cc3[nH]2)cc(OC)c1OC [Compound I, 6-methyl-2-(3,4,5-trimethoxyphenyl)-1H-benzo[d]imidazole], the IC50 (A549 cells [6]) is listed as 39.4 µM.

In the case of COc1cccc2c1C(=O)c1c(O)c3c(c(O)c1C2=O)C[C@@](O)(C(=O)CO)C[C@@H]3O[C@H]1C[C@H](N)[C@H](O)[C@H](C)O1 [Doxorubicin, reference compound], the IC50 ([1]; Homo sapiens, A549, 72 h) is reported as 0.46 ± 0.02 µM, the IC50 ([2]; Homo sapiens, SW480, 72 h) is reported as 0.59 ± 0.07 µM and the IC50 [3] is reported as 0.39 ± 0.06 µM.

“N-(2-Nitrophenyl)-2-(4-((2-(3,4,5-trimethoxyphenyl)-1H-benzo[d]imidazol-1-yl)methyl)-1H-1,2,3-triazol-1-yl)acetamide [Compound 9c]” gave an IC50 [1, 7] of 23.5 ± 3.6 µM and an IC50 [2, 7] of 22.5 ± 3.9 µM.
